Broadly, the EC50 is the concentration that produces a half-maximal response. The CC50 is the concentration at which the toxic effect on the cells reaches its halfway point. A lower CC50 goes with greater toxicity to the cells. One may read the IC50 as the concentration needed to halve the response being measured. Low values mean greater potency in that assay, high ones weaker potency in that assay.

For data set [1], the system named is Hepatitis C virus. The experiment in a line: Antiviral activity against Hepatitis C virus JFH-1 J6 infected in human HuH7.5 cells assessed as inhibition of virus propagation measured after 72 hrs. The format is functional, organism-based, Hepacivirus hominis. Particulars: subtype 2a JFH1 J6, Huh-7, 72 h. The essentials:
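Huh-7.5 hepatoma cells infected with HCV genotype 2a J6/JFH-1 were treated with inhibitor at 0.001–100 µM. […] An NS3/NS4A protease inhibitor served as positive control. Values are means of three experiments.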

A short description of data set [2]: Cytotoxicity against human Huh7.5 cells. The format is cell-based. Particulars: huh-7. Summed up:
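Huh-7.5 hepatoma cells; read-out is the 50% cytotoxic concentration (CC50), reported as the mean of three experiments.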

Data set [3] is described as follows: Inhibition of Hepatitis C virus core protein dimerization by core dimerization assay. Further details: species or system Hepacivirus hominis.
Data set [4] concerns Hepatitis C virus. The experiment in a line: Antiviral activity against Hepatitis C virus JFH-1 J6 infected in human HuH7.5 cells assessed as inhibition of virus propagation measured after 72 hrs of transfer to fresh media. The format is functional, organism-based, Hepacivirus hominis. Particulars: subtype 2a JFH1 J6, Huh-7, 72 h. The essentials: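 Huh-7.5 hepatoma cells, HCV 2a J6/JFH-1. Virus secreted during the initial 72 hr inhibitor-treated culture (0.001–100 µM) was used to infect fresh cells, which were cultured a second 72 hr (T2). HCV propagation was then assessed, with an NS3/NS4A protease inhibitor as positive control. Values are means of three experiments.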

Consider `COC(=O)C1=C(C(=O)OC)[C@@H]2N(CCCCCN3c4ccccc4[C@]45CCC(=O)N(Cc6ccccc6)C4=NC(C(=O)OC)=C(C(=O)OC)[C@H]35)c3ccccc3[C@@]23CCC(=O)N(Cc2ccccc2)C3=N1` (mixture of isomers), for which the values for the EC50 in data set [1] and in data set [4] were 90 nM and 29900 nM, respectively. The same compound had a CC50 in data set [2] of over 36000 nM. In addition, in data set [3], the 50% inhibitory concentration (IC50) came to 720 nM.
Turning to `COc1ccc2c(O[C@@H]3C[C@H]4C(=O)N[C@]5(C(=O)O)C[C@H]5/C=C\CCCCC[C@H](NC(=O)OC5CCCC5)C(=O)N4C3)cc(-c3csc(NC(C)C)n3)nc2c1` [CILUPREVIR], the EC50 in data set [1] amounted to 72 nM; in data set [4] it was 71 nM.
On to `COC(=O)C1=C(C(=O)OC)[C@@H]2N(CCCCCn3cc(-c4ccc(OC)cc4C)nn3)c3ccccc3[C@@]23CCC(=O)N(Cc2ccccc2)C3=N1` (racemic), for which the EC50 worked out at 1400 nM in data set [1] and 1100 nM in data set [4]. For the same compound, the CC50 in data set [2] was over 100000 nM. The same compound registered an IC50 in data set [3] of 92 nM.
Consider `COC(=O)C1=C(C(=O)OC)[C@@H]2N(CCCCCn3cc(CNC(C)=O)nn3)c3ccccc3[C@@]23CCC(=O)N(Cc2ccccc2)C3=N1` (racemic), for which the values for the EC50 in data set [1] and in data set [4] were 26200 nM and 56200 nM, respectively. Moreover, the midpoint of cytotoxicity in data set [2], the CC50, lay at 150000 nM. Besides, the IC50 in data set [3] was determined as 341 nM.
The corresponding values for `COC(=O)C1=C(C(=O)OC)[C@@H]2N(CCOCCN3c4ccccc4[C@]45CCC(=O)N(Cc6ccccc6)C4=NC(C(=O)OC)=C(C(=O)OC)[C@H]35)c3ccccc3[C@@]23CCC(=O)N(Cc2ccccc2)C3=N1` are 480 nM, 2500 nM, over 100000 nM and 98 nM.
For the compound `COC(=O)C1=C(C(=O)OC)[C@@H]2N(CCCN3c4ccccc4[C@]45CCC(=O)N(Cc6ccccc6)C4=NC(C(=O)OC)=C(C(=O)OC)[C@H]35)c3ccccc3[C@@]23CCC(=O)N(Cc2ccccc2)C3=N1`, the EC50 came to 88 nM in data set [1] and 735 nM in data set [4]. The CC50 in data set [2] was over 36000 nM. Half-maximal inhibition in data set [3] (IC50) required 2900 nM.
